# Source: PubChem BioAssay (Johns Hopkins Ion Channel Center)
# An excerpt weighted towards active compounds, which were near 2.3% of everything screened.
# TRPC4 PAM – TRPC4 (mouse) allosteric potentiation; Q9QUQ5; AID 2227; HEK293 TRPC4beta/mu-opioid, DAMGO EC20, Fluo-4 Ca2+ flux; hits give high values; actives 0.42% (n = 310,000); B-score at 10 µM;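 active = B-score of calcium response area above 5 SD of library B-scores, with initial fluorescence ratio within 5 SD of library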;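 also: B-score of integrated fluorescence ratio over time as area under calcium response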
# Target sequence (Q9QUQ5 whole entry, looked up): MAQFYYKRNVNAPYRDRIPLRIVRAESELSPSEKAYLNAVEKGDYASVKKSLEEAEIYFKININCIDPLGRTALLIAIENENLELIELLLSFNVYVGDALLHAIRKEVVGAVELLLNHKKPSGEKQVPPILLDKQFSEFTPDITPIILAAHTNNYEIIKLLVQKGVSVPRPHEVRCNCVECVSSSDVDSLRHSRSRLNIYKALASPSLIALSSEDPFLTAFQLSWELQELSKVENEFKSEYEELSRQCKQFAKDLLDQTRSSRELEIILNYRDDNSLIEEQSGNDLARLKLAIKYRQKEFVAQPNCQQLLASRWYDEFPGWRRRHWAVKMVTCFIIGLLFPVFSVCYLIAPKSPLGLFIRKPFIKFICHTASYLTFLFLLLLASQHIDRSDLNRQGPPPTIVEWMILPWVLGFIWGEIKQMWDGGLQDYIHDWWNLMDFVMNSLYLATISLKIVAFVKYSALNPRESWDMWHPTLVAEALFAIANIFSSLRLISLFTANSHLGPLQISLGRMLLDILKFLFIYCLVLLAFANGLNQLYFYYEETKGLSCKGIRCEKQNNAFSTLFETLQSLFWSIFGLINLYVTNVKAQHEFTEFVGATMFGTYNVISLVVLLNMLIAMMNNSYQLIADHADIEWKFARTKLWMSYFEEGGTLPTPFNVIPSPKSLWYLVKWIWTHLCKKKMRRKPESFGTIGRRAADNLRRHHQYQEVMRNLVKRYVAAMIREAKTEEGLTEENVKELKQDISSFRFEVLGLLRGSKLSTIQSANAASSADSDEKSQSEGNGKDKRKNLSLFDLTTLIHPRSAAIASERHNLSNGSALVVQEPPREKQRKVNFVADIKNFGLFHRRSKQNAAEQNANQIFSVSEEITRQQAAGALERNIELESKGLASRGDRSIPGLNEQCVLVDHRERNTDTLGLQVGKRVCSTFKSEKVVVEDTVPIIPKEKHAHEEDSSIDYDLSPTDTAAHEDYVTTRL
# TRPC6 act – mouse TRPC6 channel activation | Q61143 | HEK293-TRPC6 membrane potential dye fluorescence; hits give high values | B-score at 10 µM | actives 0.13% (n = 310,000);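 active = B-score of the integrated fluorescence ratio above library mean plus 3 SD, and starting fluorescence ratio within library mean plus 5 SD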;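 also: higher score means more depolarization so channel activation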
# TRPC4 agonist – TRPC4 (mouse) channel activation. Q9QUQ5. HEK293 TRPC4beta/mu-opioid, Fluo4 calcium fluorescence; hits give high values. B-score at 10 µM. actives 0.49% (n = 310,000);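 active = B-score above 5 SD of library B-scores, and initial fluorescence ratio not above library mean plus 5 SD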;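 also: positive B-score marks a calcium rise read as TRPC4 activation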
#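 Technique: kinetic Fluo4 calcium fluorescence; Test system: TRPC4beta and mu-opioid receptor HEK293 stable cells; Measure: B-scored integrated calcium fluorescence ratio; Benchmarks: low control buffer alone, high control maximal DAMGO; Schedule: 45 min room-temperature Fluo4 loading, 110 s read.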
# TRPC4 block – blocks the mouse TRPC4 cation channel | B-score at 10 µM | Q9QUQ5 | actives 0.39% (n = 300,000) | HEK293 TRPC4beta/mu-opioid, DAMGO-evoked Fluo4 calcium flux; hits give low values;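 active = B-score over 3 SD under the library average, no early fluorescence shift, positive overall ratio signal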
#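 Assay system – HEK293 line stably carrying TRPC4beta and mu-opioid receptor · Doses – single dose · Detection – Fluo4 calcium-dye fluorescence, kinetic read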
# TRPC6 inhibitor – blocks the mouse TRPC6 cation channel; HEK293-TRPC6, membrane potential dye, ACh-evoked depolarization; hits give low values; B-score at 10 µM; actives 1.1% (n = 310,000); AID 2553;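 active = B-score under library mean minus 3 SD, initial fluorescence not abnormally high, positive integrated signal ratio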;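 also: B-score derived from integrated fluorescence ratio over the kinetic read; more negative B-score means stronger inhibition of depolarization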
# TRPC4 spec 2 – second selectivity test of TRPC6 inhibitors: effect on mouse TRPC4; shares compounds with TRPC6 inhibitor; inhibition, % at 10 µM; actives 42% (n = 920); HEK293 TRPC4/MOR, membrane potential dye fluorescence; channel activated by saturating DAMGO dose;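 active = compounds whose fluorescence signal differed from control wells by over 3 SD, either direction, in both duplicate plates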
# TRPC4 spec – mouse TRPC4 off-target activity of TRPC6 inhibitors; shares compounds with TRPC6 inhibitor; HEK293 TRPC4/mu-opioid, membrane potential fluorescence; activity change, negative = inhibition, % at 10 µM; actives 61% (n = 920); AID 2777;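 active = rise or fall in signal beyond 3 SD of buffer-only wells in both replicate plates, either sign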;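 also: integrated kinetic ratio of fluorescence range over baseline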
# HEK293 MPD ctr 2-1 – second check of TRPC6 inhibitor effects in parental HEK293 cells; shares compounds with TRPC6 inhibitor; parental HEK293 membrane potential dye fluorescence; maximal acetylcholine challenge after compound addition; signal change vs control, % at 10 µM; actives 31% (n = 920);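 active = membrane potential signal moving either way by over 3 SD of the maximum-effect control, in both duplicate plates, meaning non-specific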
# HEK293 MPD ctr-1 – checks TRPC6 inhibitor effects in parental HEK293 cells; shares compounds with TRPC6 inhibitor; parental HEK293 membrane potential dye fluorescence; membrane potential signal change, % at 10 µM; actives 60% (n = 920); AID 2780;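 active = membrane potential signal shifting up or down by more than 3 SD of buffer-only wells, on both duplicate plates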
# HEK293 MPD ctr-2 – parental HEK293 nonspecific activity of TRPC6 modulators. actives 51% (n = 2,400). membrane potential signal change, % at 10 µM. membrane potential dye fluorescence. shares compounds with TRPC6 inhibitor;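 active = membrane potential signal moves up or down beyond 5 SD from buffer-only wells, on both duplicate plates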
# HEK293 MPD ctr 2-2 – parental HEK293 nonspecific activity of TRPC6 modulators, second screen | shares compounds with TRPC6 inhibitor | membrane potential dye fluorescence; after compound, maximal acetylcholine stimulation | inhibition, % at 10 µM | actives 14% (n = 2,400);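 active = membrane potential signal drops by more than 5 SD from the mean control signal, in both duplicate plates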;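 also: plate controls were acetylcholine ECmax control wells for no effect and buffer only wells for full effect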
# TRPC4 ctr mod – selectivity of TRPC6 modulators against mouse TRPC4; AID 488927; actives 69% (n = 2,400); HEK293 TRPC4/mu-opioid, membrane potential fluorescence; shares compounds with TRPC6 inhibitor; percent change from control (negative = decrease, positive = increase), % at 10 µM;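 active = membrane potential signal moved up or down beyond 5 SD of buffer control wells, in both duplicate plates, actives on both sides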;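 also: plate controls were assay buffer wells for no effect and DAMGO maximal-effect wells for full effect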
# TRPC4 ctr inh 2 – second check of whether TRPC6 modulators also affect mouse TRPC4; shares compounds with TRPC6 inhibitor; HEK293 TRPC4/mu-opioid, membrane potential dye fluorescence; stimulated with maximal-effect DAMGO; inhibition, % at 10 µM; actives 55% (n = 2,400); AID 488928;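 active = drop in membrane potential signal beyond 5 SD of the control wells in both duplicate plates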;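 also: TRPC4 counter screen for TRPC6 hits run under conditions tuned for TRPC6 not TRPC4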
# TRPC6 inh conf – confirmation of mouse TRPC6 inhibitors | shares compounds with TRPC6 inhibitor | HEK293-TRPC6, membrane potential dye, ACh-evoked depolarization | inhibition, % at 10 µM | actives 43% (n = 3,300) | AID 488960;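 active = fluorescence ratio falls more than 5 SD below the full-stimulation control mean, in both duplicate runs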;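 also: integrated fluorescence ratio of peak minus minimum over baseline after agonist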
# TRPC6 act conf – mouse TRPC6 activator confirmation | shares compounds with TRPC6 inhibitor | HEK293-TRPC6 membrane potential dye fluorescence, FDSS | activation, % at 10 µM | actives 11% (n = 2,800) | AID 488961;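 active = ratio signal rise beyond 5 SD above unstimulated control wells' mean, seen in both duplicate runs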;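 also: plate controls were buffer EC0 wells for no effect and acetylcholine ECmax response for full effect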
# * hit, by the source's call; i = inactive; nt = not tested or not shown.
SMILES,TRPC4 PAM,TRPC6 act,TRPC4 agonist,TRPC4 block,TRPC6 inhibitor,HEK293 MPD ctr-2,HEK293 MPD ctr 2-2,TRPC4 ctr mod,TRPC4 ctr inh 2,TRPC6 inh conf,TRPC6 act conf,others
C[N+]1(C)[C@@H]2CC(OC(=O)[C@H](CO)c3ccccc3)C[C@H]1[C@@H]1O[C@@H]12 (stereo not given in full),i,i,i,i,-8.2*,nt,nt,nt,nt,93%*,i,TRPC4 spec 2=i;TRPC4 spec=i;HEK293 MPD ctr 2-1=-9.0%*;HEK293 MPD ctr-1=i
COc1ccccc1N(CC(=O)NC1CCCCC1)S(C)(=O)=O,i,i,i,i,i,nt,nt,nt,nt,nt,nt,
COc1ccccc1CNC(=O)C(C)c1ccc([N+](=O)[O-])cc1 (stereo not given),i,i,i,i,i,nt,nt,nt,nt,nt,nt,
CCCCOC(=O)c1ccc(NC(=O)c2ocnc2C)cc1,i,i,i,i,-6.7*,nt,nt,nt,nt,i,i,TRPC4 spec 2=i;TRPC4 spec=i;HEK293 MPD ctr 2-1=i;HEK293 MPD ctr-1=i
CCOC(=O)C1=C(CNCc2ccccc2Cl)NC(=O)NC1c1cccc([N+](=O)[O-])c1 (stereo not given),i,i,i,i,i,nt,nt,nt,nt,nt,nt,
CC(C)(C)c1ccc(OCc2ccc(C(=O)N3CCOCC3)o2)cc1,i,i,i,i,i,nt,nt,nt,nt,nt,nt,
CCCCc1nc2cc(C(=O)NCCc3c(C)n[nH]c3C)ccc2o1,i,i,i,i,i,nt,nt,nt,nt,nt,nt,
CN(C)CCN(C(=O)c1ccc2c(c1)OCCO2)c1nc2cc3c(cc2s1)OCO3,i,i,i,i,-6.4*,-82%*,100%*,-24%*,92%*,88%*,i,
CCC(O)CNc1nc(SC)nc2sc3c(c12)CCN(C)C3 (stereo not given),i,i,i,i,-7.2*,-167%*,i,-39%*,36%*,i,i,
COc1ccc(C2=NS(=O)(=O)N(C)C(C(=O)NCc3ccccn3)=C2)cc1OC,i,i,i,i,i,nt,nt,nt,nt,nt,nt,
Cc1ccc(-n2c(-c3cccc(C)c3)n[nH]c2=S)cc1,i,i,i,i,-18*,i,i,i,i,i,i,
COc1cc(/C=N/n2cnnc2)ccc1OCC(=O)N1CCOCC1,i,i,i,i,-7.2*,-334%*,i,-54%*,44%*,46%*,i,
CCC(C)(C)n1nnnc1C(c1ccc(F)cc1)N1CCN(C(=O)c2ccco2)CC1 (stereo not given),i,i,i,i,-5.5*,124%*,i,28%*,34%*,i,nt,
COc1ccc(-c2cn[nH]c2-c2ccc(OC)cc2O)cc1,i,i,i,i,-5.2*,i,i,-14%*,48%*,i,i,
Cc1cccc(CN2C(=O)c3ccccc3S(=O)(=O)c3ccc(C(=O)NCCCN4CCCC4)cc32)c1,i,i,i,i,-5.1*,i,i,i,57%*,41%*,i,
CCNC(=O)C12CCC(C)(C(=O)O1)C2(C)C (stereo not given),i,i,i,i,i,nt,nt,nt,nt,nt,nt,
Nc1ncc(Br)cc1S(=O)(=O)NCCC(=O)NCCc1ccc(Cl)cc1,i,i,i,i,i,nt,nt,nt,nt,nt,nt,
N/C(=N\OC(=O)C1CCCCC1)c1ccc(Cl)cc1,i,i,i,i,i,nt,nt,nt,nt,nt,nt,
Cn1c(-c2ccc3c(c2)OCO3)cnc1NC(=O)CCC(=O)NCCc1ccccc1,i,i,i,i,i,nt,nt,nt,nt,nt,nt,
O=C(COC(=O)c1cc[n+]([O-])cc1)Nc1ccc(Cl)cc1[N+](=O)[O-],i,i,i,i,-6*,-168%*,i,-36%*,i,i,i,
O=C1CNC(=S)N1Cc1cccc(Cl)c1,i,i,i,i,-7*,nt,nt,nt,nt,i,i,TRPC4 spec 2=i;TRPC4 spec=-12%*;HEK293 MPD ctr 2-1=i;HEK293 MPD ctr-1=i
OC(COc1ccc(Cl)cc1Cl)Cn1ccnc1 (stereo not given),i,i,i,i,i,nt,nt,nt,nt,nt,nt,
CCOC(=O)Nc1ccc2c(CNC(C)c3ccccc3OC)cc(=O)oc2c1 (stereo not given),i,i,i,i,i,nt,nt,nt,nt,nt,nt,
CC(C)OCCCN1CN(S(=O)(=O)c2ccc(Cl)cc2)c2nc3ccccc3nc21,i,i,i,i,i,nt,nt,nt,nt,nt,nt,
O=C(O)COc1ccccc1C(Nc1cccnc1)c1cc(Cl)c2cccnc2c1O (stereo not given),i,i,i,i,i,nt,nt,nt,nt,nt,nt,
O=C(Nc1nc(=S)ss1)c1ccc(Cl)cc1Cl,i,i,i,i,-7.1*,i,i,i,i,i,i,
NC(=O)NC(=O)CC1S/C(=N/N=C2/NC(=O)CS2)NC1=O (stereo not given),i,i,i,i,i,nt,nt,nt,nt,nt,nt,
CCOC(=O)C1CCN(c2cc(C)nc3ccc(OC)cc23)CC1,i,i,i,i,-8.9*,-236%*,85%*,-36%*,70%*,86%*,i,
